The source of these data is ChEMBL document CHEMBL1153830, “Treatment of a clinically relevant plant-pathogenic fungus with an agricultural azole causes cross-resistance to medical azoles and potentiates caspofungin efficacy” (2007).

Converted amounts (≈) assume the structure as drawn. The source made the active and inactive calls. No cut-off for these calls is given here.

In test [1] the test system is Colletotrichum graminicola. Kind of test: Fungicidal activity against tebuconazole-nonadapted wild type Colletotrichum graminicola CgM2 assessed as inhibition of radial growth rate at 23 degC in darkness. The format is functional. To be noted: for EC50: Colletotrichum graminicola, CgM2, read-out: ED50 (the source's name). In short, it runs like this: (§1)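 Radial growth on solid complete medium, 23°C, darkness. Colony diameters were read at 3 and 6 days after inoculation and compared with drug-free control plates. Azoles and picoxystrobin were dissolved in 12% (wt/vol) Cremophor EL and tested at 0–2.5 μg/ml. Caspofungin, amphotericin B and nystatin were dissolved in water and tested from 0.00025 μg/ml; caspofungin plates used sucrose (10 mg/ml) in place of glucose.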

The subject of test [2] is Colletotrichum graminicola. As to the kind of experiment: Fungicidal activity against tebuconazole-nonadapted wild type Colletotrichum graminicola CgM2 infected in excised human skin assessed as inhibition of invasive colonized hyphal growth at dermis at ED50 after 4 days by Uvitex-2B staining-based fluorescence microscopy. The format is functional, organism-based. In short, it runs like this: (§2)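 Excised human skin from reduction mammoplasty, all pieces from one donor, cut to 20 mm discs. Each disc got 15–20 prick wounds and 100 μl of 10^6 conidia/ml. Discs sat in a Franz diffusion cell at 32°C over isotonic NaCl for up to 4 days. Drug was applied at ED50, ED90 or 2× ED90, three pieces per condition. Biopsies were cryosectioned and Uvitex 2B-stained; hyphal area per section was measured by fluorescence.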

The subject of test [3] is Colletotrichum graminicola. As to the kind of experiment: Fungicidal activity against tebuconazole-adapted wild type Colletotrichum graminicola CgM2 infected in excised human skin assessed as inhibition of invasive colonized hyphal growth at epidermis at ED90 after 4 days by Uvitex-2B staining-based fluorescence microscopy. The format is functional, organism-based. In short, it runs like this:
as §2

The test system of test [4] is Colletotrichum graminicola. As to the kind of experiment: Fungicidal activity against tebuconazole-nonadapted wild type Colletotrichum graminicola CgM2 infected in excised human skin assessed as inhibition of invasive colonized hyphal growth at epidermis at twofold ED90 after 4 days by Uvitex-2B staining-based fluorescence microscopy. The class given is functional, organism-based. In short, it runs like this: as §2

Test [5] concerns Colletotrichum graminicola. Kind of test: Fungicidal activity against tebuconazole-nonadapted wild type Colletotrichum graminicola CgM2 infected in excised human skin assessed as inhibition of invasive colonized hyphal growth at dermis at ED90 after 4 days by Uvitex-2B staining-based fluorescence microscopy. The class given is functional, organism-based. In short, it runs like this:
as §2

The test system of test [6] is Colletotrichum graminicola. Kind of test: Fungicidal activity against tebuconazole-adapted wild type Colletotrichum graminicola CgM2 assessed as deffects in cell wall rigidity at 2.5 ug/ml after 3 days by differential interference contrast microscopy. The format is functional, organism-based. In short, it runs like this:
(§3)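 Mycelia were grown 3 days in liquid complete medium with caspofungin at 0–5 μg/ml. Cell wall rigidity and hyphal swelling were judged by Nomarski (DIC) light microscopy.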

In test [7] the test system is Colletotrichum graminicola. Kind of test: Fungicidal activity against tebuconazole-adapted wild type Colletotrichum graminicola CgM2 assessed as increase in metabolically inactive hyphal count at 2.5 ug/ml after 3 days by FUN1 staining-based fluorescence microscopy. The class given is functional, organism-based. In short, it runs like this: (§4)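 Mycelia were grown 3 days in liquid complete medium with drug at 0–5 μg/ml. Staining used 50 μM FUN-1 in 2% glucose and 10 mM HEPES (pH 7.2), 1 h at 27°C. Viability was scored by epifluorescence microscopy with a GFP-LP filter. Negative controls were killed with 70% ethanol for 30 min before staining.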

Test [8] has as its system Colletotrichum graminicola. As to the kind of experiment: Fungicidal activity against tebuconazole-nonadapted wild type Colletotrichum graminicola CgM2 assessed as cell death at 2.5 ug/ml after 3 days by FUN1 staining-based fluorescence microscopy. The class given is functional, organism-based. In short, it runs like this:
as §4

For test [9], the system named is Colletotrichum graminicola. As to the kind of experiment: Fungicidal activity against tebuconazole-adapted wild type Colletotrichum graminicola CgM2 assessed as cell wall rigidity deffect-related cell wall swelling at 0.25 ug/ml after 3 days by differential interference contrast microscopy. The format is functional, organism-based. In short, it runs like this:
as §3

The test system of test [10] is Colletotrichum graminicola. As to the kind of experiment: Fungicidal activity against tebuconazole-nonadapted wild type Colletotrichum graminicola CgM2 infected in excised human skin assessed as inhibition of invasive colonized hyphal growth at epidermis at ED90 after 4 days by Uvitex-2B staining-based fluorescence microscopy. The format is functional, organism-based. In short, it runs like this: as §2

Test [11] relates to Colletotrichum graminicola. Kind of test: Fungicidal activity against tebuconazole-adapted wild type Colletotrichum graminicola CgM2 assessed as inhibition of radial growth rate at 23 degC in darkness. The class given is functional. Conditions: for EC50: Colletotrichum graminicola, CgM2, read-out: ED50 (the source's name). In short, it runs like this: as §1
Test [12] concerns Colletotrichum graminicola. As to the kind of experiment: Fungicidal activity against tebuconazole-nonadapted wild type Colletotrichum graminicola CgM2 assessed as deffects in cell wall rigidity at hyphal apex at 0.25 ug/ml after 3 days by differential interference contrast microscopy. The format is functional, organism-based. In short, it runs like this:
as §3

Test [13] relates to Colletotrichum graminicola. As to the kind of experiment: Fungicidal activity against tebuconazole-nonadapted wild type Colletotrichum graminicola CgM2 infected in excised human skin assessed as inhibition of invasive colonized hyphal growth at epidermis at ED50 after 4 days by Uvitex-2B staining-based fluorescence microscopy. The class given is functional, organism-based. In short, it runs like this:
as §2

For test [14], the system named is Colletotrichum graminicola. As to the kind of experiment: Fungicidal activity against tebuconazole-adapted wild type Colletotrichum graminicola CgM2 assessed as cell death at 0.25 ug/ml after 3 days by FUN1 staining-based fluorescence microscopy. The format is functional, organism-based. In short, it runs like this: as §4
Test [15] relates to Colletotrichum graminicola. As to the kind of experiment: Fungicidal activity against tebuconazole-nonadapted wild type Colletotrichum graminicola CgM2 assessed as metabolically inactive hyphae at 0.025 ug/ml after 3 days by FUN1 staining-based fluorescence microscopy. The format is functional, organism-based. In short, it runs like this:
as §4

In test [16] the test system is Colletotrichum graminicola. As to the kind of experiment: Fungicidal activity against tebuconazole-nonadapted wild type Colletotrichum graminicola CgM2 assessed as metabolically inactive hyphae at 0.25 ug/ml after 3 days by FUN1 staining-based fluorescence microscopy. The class given is functional, organism-based. In short, it runs like this: as §4
Test [17] deals with Colletotrichum graminicola. As to the kind of experiment: Fungicidal activity against tebuconazole-adapted wild type Colletotrichum graminicola CgM2 assessed as cell wall rigidity deffect-related increase in apical cell diameter at 0.025 ug/ml after 3 days by differential interference contrast microscopy. The format is functional, organism-based. In short, it runs like this:
as §3

In test [18] the test system is Colletotrichum graminicola. Kind of test: Fungicidal activity against tebuconazole-adapted wild type Colletotrichum graminicola CgM2 infected in excised human skin assessed as inhibition of invasive colonized hyphal growth at dermis at ED90 after 4 days by Uvitex-2B staining-based fluorescence microscopy. The class given is functional, organism-based. In short, it runs like this:
as §2

For test [19], the system named is Colletotrichum graminicola. Kind of test: Fungicidal activity against tebuconazole-adapted wild type Colletotrichum graminicola CgM2 infected in excised human skin assessed as inhibition of invasive colonized hyphal growth at hypodermis at ED90 after 4 days by Uvitex-2B staining-based fluorescence microscopy. The class given is functional, organism-based. In short, it runs like this:
as §2

Test [20] relates to Colletotrichum graminicola. Kind of test: Fungicidal activity against tebuconazole-nonadapted wild type Colletotrichum graminicola CgM2 assessed as deffects in cell wall rigidity at 0.025 ug/ml after 3 days by differential interference contrast microscopy. The class given is functional, organism-based. In short, it runs like this: as §3
Test [21] relates to Colletotrichum graminicola. As to the kind of experiment: Fungicidal activity against tebuconazole-adapted wild type Colletotrichum graminicola CgM2 assessed as metabolically inactive hyphae at 0.025 ug/ml after 3 days by FUN1 staining-based fluorescence microscopy. The format is functional, organism-based. In short, it runs like this:
as §4

For test [22], the system named is Colletotrichum graminicola. As to the kind of experiment: Fungicidal activity against tebuconazole-nonadapted wild type Colletotrichum graminicola CgM2 assessed as deffects in cell wall rigidity at 0.25 ug/ml after 3 days by differential interference contrast microscopy. The class given is functional, organism-based. In short, it runs like this: as §3
Test [23] has as its system Colletotrichum graminicola. Kind of test: Fungicidal activity against tebuconazole-nonadapted wild type Colletotrichum graminicola CgM2 assessed as deffects in cell wall rigidity at 2.5 ug/ml after 3 days by differential interference contrast microscopy. The class given is functional, organism-based. In short, it runs like this:
as §3

The test system of test [24] is Colletotrichum graminicola. Kind of test: Fungicidal activity against tebuconazole-adapted wild type Colletotrichum graminicola CgM2 infected in excised human skin assessed as inhibition of invasive colonized hyphal growth at epidermis at twofold ED90 after 4 days by Uvitex-2B staining-based fluorescence microscopy. The format is functional, organism-based. In short, it runs like this: as §2

Test [25] relates to Colletotrichum graminicola. As to the kind of experiment: Fungicidal activity against tebuconazole-nonadapted wild type Colletotrichum graminicola CgM2 infected in excised human skin assessed as inhibition of invasive colonized hyphal growth at hypodermis at twofold ED90 after 4 days by Uvitex-2B staining-based fluorescence microscopy. The class given is functional, organism-based. In short, it runs like this: as §2

Test [26] relates to Colletotrichum graminicola. As to the kind of experiment: Fungicidal activity against tebuconazole-adapted wild type Colletotrichum graminicola CgM2 infected in excised human skin assessed as inhibition of invasive colonized hyphal growth at dermis at twofold ED90 after 4 days by Uvitex-2B staining-based fluorescence microscopy. The class given is functional, organism-based. In short, it runs like this: as §2

Test [27] relates to Colletotrichum graminicola. Kind of test: Fungicidal activity against tebuconazole-nonadapted wild type Colletotrichum graminicola CgM2 infected in excised human skin assessed as inhibition of invasive colonized hyphal growth at hypodermis at ED90 after 4 days by Uvitex-2B staining-based fluorescence microscopy. The class given is functional, organism-based. In short, it runs like this:
as §2

Test [28] concerns Colletotrichum graminicola. Kind of test: Fungicidal activity against tebuconazole-adapted wild type Colletotrichum graminicola CgM2 infected in excised human skin assessed as inhibition of invasive colonized hyphal growth at hypodermis at twofold ED90 after 4 days by Uvitex-2B staining-based fluorescence microscopy. The class given is functional, organism-based. In short, it runs like this: as §2

The subject of test [29] is Colletotrichum graminicola. Kind of test: Fungicidal activity against tebuconazole-adapted wild type Colletotrichum graminicola CgM2 infected in excised human skin assessed as inhibition of invasive colonized hyphal growth at dermis at ED50 after 4 days by Uvitex-2B staining-based fluorescence microscopy. The class given is functional, organism-based. In short, it runs like this: as §2

Test [30] has as its system Colletotrichum graminicola. Kind of test: Fungicidal activity against tebuconazole-adapted wild type Colletotrichum graminicola CgM2 infected in excised human skin assessed as inhibition of invasive colonized hyphal growth at epidermis at ED50 after 4 days by Uvitex-2B staining-based fluorescence microscopy. The class given is functional, organism-based. In short, it runs like this:
as §2

Test [31] has as its system Colletotrichum graminicola. As to the kind of experiment: Fungicidal activity against tebuconazole-nonadapted wild type Colletotrichum graminicola CgM2 infected in excised human skin assessed as inhibition of invasive colonized hyphal growth at hypodermis at ED50 after 4 days by Uvitex-2B staining-based fluorescence microscopy. The format is functional, organism-based. In short, it runs like this:
as §2

The test system of test [32] is Colletotrichum graminicola. As to the kind of experiment: Fungicidal activity against tebuconazole-adapted wild type Colletotrichum graminicola CgM2 infected in excised human skin assessed as inhibition of invasive colonized hyphal growth at hypodermis at ED50 after 4 days by Uvitex-2B staining-based fluorescence microscopy. The class given is functional, organism-based. In short, it runs like this:
as §2

Test [33] has as its system Colletotrichum graminicola. Kind of test: Fungicidal activity against tebuconazole-nonadapted wild type Colletotrichum graminicola CgM2 infected in excised human skin assessed as inhibition of invasive colonized hyphal growth at dermis at twofold ED90 after 4 days by Uvitex-2B staining-based fluorescence microscopy. The format is functional, organism-based. In short, it runs like this: as §2

In the case of `CC[C@H](C)C[C@H](C)CCCCCCCCC(=O)N[C@H]1C[C@@H](O)[C@@H](NCCN)NC(=O)[C@@H]2[C@@H](O)CCN2C(=O)[C@H]([C@H](O)CCN)NC(=O)[C@H]([C@H](O)[C@@H](O)c2ccc(O)cc2)NC(=O)[C@@H]2C[C@@H](O)CN2C(=O)[C@H]([C@@H](C)O)NC1=O` [CASPOFUNGIN], the ED90 in [1] was found to be 1.281 µg/mL (≈ 1.17 µM); in [11], 0.77 µg/mL (≈ 0.704 µM). Further, the EC50 in [1] came to 0.032 µg/mL (≈ 0.0293 µM); in test [11], 0.006 µg/mL (≈ 0.00549 µM). Besides, the outcome in test [2], in test [4], in [5], in [6], in test [10] and in test [13] was inactive. Also, the outcome in test [15] and in test [20] was inactive. Moreover, the result in [3], in test [7], in [8], in [9], in [12] and in test [14] was Active. Besides, the outcome in test [16], in test [17], in test [18], in test [19], in test [21] and in test [22] was Active. The result in test [23] was Active.

As for `c1ccc(-c2ccc(C(c3ccccc3)n3ccnc3)cc2)cc1` (configuration not stated) [BIFONAZOLE], the values for the ED90 in test [1] and in test [11] were 1.958 µg/mL (≈ 6.31 µM) and 4.892 µg/mL (≈ 15.8 µM), respectively. The EC50 in [1] amounted to 0.148 µg/mL (≈ 0.477 µM); in test [11], 0.33 µg/mL (≈ 1.06 µM). Further, the outcome in [24], in test [3], in [26], in test [28], in test [29] and in test [30] was inactive. In addition, the outcome in test [18], in test [19] and in test [32] was inactive. Also, the outcome in [2], in test [25], in test [4], in test [5], in test [27] and in [10] was Active. Besides, the outcome in test [13], in test [31] and in test [33] was Active.
